In ChEMBL document CHEMBL1137816, “New polyhydroxylated pyrrolidine, piperidine, and pyrrolizidine alkaloids from Scilla sibirica” (J Nat Prod, 2002) one finds IC50, inhibition and Activity data, which are given here for 10 molecules.

Assay [1] can be described thus: Inhibition of rice alpha-glucosidase assessed as D-glucose release after 10 mins by Glucose B-test. Details: species or system Oryza sativa. The method, boiled down:
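Rice enzyme with maltose as substrate at the enzyme's optimum pH. Incubation with inhibitor ran 10 min at 37 °C. Released D-glucose determined colorimetrically with a glucose test kit.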

In another assay the target is T1, Beta-mannosidase (Rattus norvegicus, UniProt Q4FZV0).
T1 sequence (Q4FZV0 whole entry): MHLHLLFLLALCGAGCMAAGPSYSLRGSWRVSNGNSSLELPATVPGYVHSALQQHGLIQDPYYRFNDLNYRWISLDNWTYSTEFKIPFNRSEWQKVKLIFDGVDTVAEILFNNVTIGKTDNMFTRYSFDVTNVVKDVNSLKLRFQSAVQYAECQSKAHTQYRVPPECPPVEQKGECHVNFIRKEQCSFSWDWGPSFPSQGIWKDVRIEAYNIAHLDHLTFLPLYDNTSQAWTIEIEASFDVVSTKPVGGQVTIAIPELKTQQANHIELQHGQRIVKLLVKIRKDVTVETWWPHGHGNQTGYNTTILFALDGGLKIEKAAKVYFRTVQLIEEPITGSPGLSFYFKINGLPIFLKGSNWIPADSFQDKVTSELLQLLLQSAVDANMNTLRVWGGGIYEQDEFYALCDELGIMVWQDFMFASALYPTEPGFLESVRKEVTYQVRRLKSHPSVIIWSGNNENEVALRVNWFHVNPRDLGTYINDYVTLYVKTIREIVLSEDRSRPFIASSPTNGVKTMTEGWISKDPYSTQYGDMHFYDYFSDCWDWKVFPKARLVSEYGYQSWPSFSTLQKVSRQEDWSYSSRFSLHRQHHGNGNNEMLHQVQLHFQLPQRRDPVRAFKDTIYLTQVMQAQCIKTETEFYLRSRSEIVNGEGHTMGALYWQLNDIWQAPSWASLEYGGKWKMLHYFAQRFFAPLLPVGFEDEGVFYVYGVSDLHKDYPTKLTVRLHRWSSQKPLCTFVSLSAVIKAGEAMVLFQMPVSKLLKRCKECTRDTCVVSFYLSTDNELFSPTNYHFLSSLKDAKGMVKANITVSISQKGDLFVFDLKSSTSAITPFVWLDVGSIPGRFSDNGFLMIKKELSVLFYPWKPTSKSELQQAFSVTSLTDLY
In words: Inhibition of rat epididymis beta-mannosidase assessed as p-nitrophenol release after 30 mins by spectrophotometry. The method, boiled down:
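Source was rat epididymal fluid purified from epididymis. Assayed at pH 5.2 with p-nitrophenyl-β-D-mannoside, incubated with inhibitor 30 min at 37 °C. Stopped with 400 mM Na2CO3; p-nitrophenol read at 400 nm.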

A further assay has as its target T2, Beta-galactosidase (Bos taurus, UniProt Q58D55).
T2 sequence (Q58D55 whole entry): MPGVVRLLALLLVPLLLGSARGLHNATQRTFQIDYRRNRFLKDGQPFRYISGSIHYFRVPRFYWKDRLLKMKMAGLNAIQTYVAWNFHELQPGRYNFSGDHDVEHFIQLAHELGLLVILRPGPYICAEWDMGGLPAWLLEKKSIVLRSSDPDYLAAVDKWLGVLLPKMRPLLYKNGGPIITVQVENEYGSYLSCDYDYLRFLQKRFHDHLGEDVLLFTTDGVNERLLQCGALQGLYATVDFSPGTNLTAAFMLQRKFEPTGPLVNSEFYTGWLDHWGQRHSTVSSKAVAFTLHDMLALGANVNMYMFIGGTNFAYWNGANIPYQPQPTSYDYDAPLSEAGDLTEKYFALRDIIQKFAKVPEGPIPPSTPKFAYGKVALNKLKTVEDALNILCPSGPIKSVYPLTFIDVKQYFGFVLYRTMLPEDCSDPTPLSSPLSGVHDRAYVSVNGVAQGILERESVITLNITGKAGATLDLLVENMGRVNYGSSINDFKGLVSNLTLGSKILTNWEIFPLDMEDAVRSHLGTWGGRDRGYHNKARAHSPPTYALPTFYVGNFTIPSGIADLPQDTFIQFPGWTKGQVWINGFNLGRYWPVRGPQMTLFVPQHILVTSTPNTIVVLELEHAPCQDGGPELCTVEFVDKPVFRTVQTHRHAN
In words: Inhibition of bovine liver beta-galactosidase assessed as p-nitrophenol release after 30 mins by spectrophotometry. The method, boiled down:
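Bovine liver enzyme at pH 6.8 with the appropriate p-nitrophenyl glycoside. Incubated with inhibitor 30 min at 37 °C, quenched with 400 mM Na2CO3, and released p-nitrophenol read at 400 nm.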

Assay [2] has as its target T3, Tissue alpha-L-fucosidase (Bos taurus) (UniProt Q2KIM0).
T3 sequence (whole entry): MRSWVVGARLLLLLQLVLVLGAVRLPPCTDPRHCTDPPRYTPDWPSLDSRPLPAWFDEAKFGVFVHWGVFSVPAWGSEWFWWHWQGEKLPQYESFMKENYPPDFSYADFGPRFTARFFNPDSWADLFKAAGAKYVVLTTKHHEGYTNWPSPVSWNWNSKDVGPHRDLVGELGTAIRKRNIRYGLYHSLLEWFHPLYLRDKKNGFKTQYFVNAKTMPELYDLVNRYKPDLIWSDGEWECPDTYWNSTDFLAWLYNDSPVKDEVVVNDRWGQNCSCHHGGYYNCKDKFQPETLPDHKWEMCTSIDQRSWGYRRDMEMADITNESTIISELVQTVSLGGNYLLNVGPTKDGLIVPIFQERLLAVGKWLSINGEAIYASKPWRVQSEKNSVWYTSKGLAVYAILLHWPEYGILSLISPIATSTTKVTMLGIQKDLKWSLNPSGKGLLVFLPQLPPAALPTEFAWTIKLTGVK
The assay can be described thus: Inhibition of bovine epididymis alpha-L-fucosidase assessed as p-nitrophenol release at 1000 uM after 30 mins by spectrophotometry. The method, boiled down: (§1)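 p-Nitrophenyl glycoside substrates: Penicillium decumbens α-L-rhamnosidase at pH 4.5, bovine epididymis α-L-fucosidase at pH 5.5, bovine liver β-galactosidase at pH 6.8. β-Mannosidase came from rat epididymal fluid purified from epididymis, with p-nitrophenyl-β-D-mannoside at pH 5.2. Enzyme, substrate and inhibitor were incubated 30 min at 37 °C. The reaction was stopped with 400 mM Na2CO3, and p-nitrophenol was read at 400 nm.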

The next assay concerns Penicillium decumbens. The assay can be described thus: Inhibition of Penicillium decumbens alpha-L-rhamnosidase assessed as p-nitrophenol release at 1000 uM by spectrophotometry. The method, boiled down: as §1
For a further assay, the target named is Alpha-glucosidase MAL12 (Saccharomyces cerevisiae S288c, UniProt P53341). The assay can be described thus: Inhibition of yeast alpha-glucosidase assessed as p-nitrophenol release after 30 mins measured at 400 nm.
Another assay concerns the target Beta-glucosidase A (Caldicellulosiruptor saccharolyticus, UniProt P10482). The assay can be described thus: Inhibition of Caldocellum saccharolyticum beta-glucosidase assessed as p-nitrophenol release after 30 mins measured spectrometrically at 400 nm.
The target of assay [3] is Lysosomal alpha-glucosidase (Rattus norvegicus) (UniProt Q6P7A9). The assay can be described thus: Inhibition of rat liver lysosome alpha-glucosidase assessed as p-nitrophenol release at 1000 uM after 30 mins measured spectrometrically at 400 nm.
The target of assay [4] is T4, Beta-galactosidase (Bos taurus) (UniProt Q58D55).
T4 sequence (whole entry): T2 sequence (Q58D55 whole entry)
In words: Inhibition of bovine liver beta-galactosidase assessed as p-nitrophenol release at 1000 uM after 30 mins by spectrophotometry. In short, it runs like this: as §1

Assay [5] is described as follows: Inhibition of rat intestinal amyloglucosidase.
The subject of a further assay is Oryza sativa. The assay can be described thus: Inhibition of rice alpha-glucosidase assessed as D-glucose release at 1000 uM after 10 mins by Glucose B-test. In short, it runs like this:
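Rice α-glucosidase was assayed with maltose as substrate at the enzyme's optimum pH. Incubation with inhibitor was 10 min at 37 °C. Released D-glucose was determined colorimetrically by Glucose B-test.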

The target of assay [6] is Oligo-1,6-glucosidase IMA1 (Saccharomyces cerevisiae S288c) (UniProt P53051). In words: Inhibition of yeast alpha-glucosidase assessed as D-glucose release at 1000 uM after 30 mins by Glucose B-test.
Assay [7] deals with Lysosomal alpha-glucosidase (Rattus norvegicus) (UniProt Q6P7A9). The assay can be described thus: Inhibition of rat intestinal maltase assessed as D-glucose release at 1000 uM after 30 mins by Glucose B-test. The method, boiled down:
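Brush border membranes from rat small intestine served as the enzyme source, with maltose substrate at pH 5.8. Incubation with inhibitor was 30 min at 37 °C. Released D-glucose was measured colorimetrically by Glucose B-test.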

For assay [8] the target is unchanged. In words: Inhibition of rat liver lysosome alpha-glucosidase assessed as D-glucose release at 1000 uM after 30 mins by Glucose B-test.
The target of assay [9] is T5, Beta-mannosidase (Rattus norvegicus) (UniProt Q4FZV0).
T5 sequence (whole entry): T1 sequence (Q4FZV0 whole entry)
In words: Inhibition of rat epididymis beta-mannosidase assessed as p-nitrophenol release at 1000 uM after 30 mins by spectrophotometry. In short, it runs like this: as §1

Assay [10] is described as follows: Inhibition of Penicillium decumbens alpha-L-rhamnosidase assessed as p-nitrophenol release after 30 mins by spectrophotometry. The method, boiled down:
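Penicillium decumbens enzyme assayed at pH 4.5 with the appropriate p-nitrophenyl glycoside. Substrate, diluted enzyme and inhibitor were incubated 30 min at 37 °C, then stopped with 400 mM Na2CO3. Released p-nitrophenol was read at 400 nm.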

For assay [11], the target named is Oligo-1,6-glucosidase IMA1 (Saccharomyces cerevisiae S288c) (UniProt P53051). In words: Inhibition of yeast alpha-glucosidase assessed as p-nitrophenol release at 1000 uM after 30 mins measured spectrometrically at 400 nm.

pIC50: −log10 of the molar value. Active and inactive are the calls of the source. No cut-off for these calls is given here.

Chain of Lysosomal alpha-glucosidase (Rattus norvegicus) (Q6P7A9 whole entry): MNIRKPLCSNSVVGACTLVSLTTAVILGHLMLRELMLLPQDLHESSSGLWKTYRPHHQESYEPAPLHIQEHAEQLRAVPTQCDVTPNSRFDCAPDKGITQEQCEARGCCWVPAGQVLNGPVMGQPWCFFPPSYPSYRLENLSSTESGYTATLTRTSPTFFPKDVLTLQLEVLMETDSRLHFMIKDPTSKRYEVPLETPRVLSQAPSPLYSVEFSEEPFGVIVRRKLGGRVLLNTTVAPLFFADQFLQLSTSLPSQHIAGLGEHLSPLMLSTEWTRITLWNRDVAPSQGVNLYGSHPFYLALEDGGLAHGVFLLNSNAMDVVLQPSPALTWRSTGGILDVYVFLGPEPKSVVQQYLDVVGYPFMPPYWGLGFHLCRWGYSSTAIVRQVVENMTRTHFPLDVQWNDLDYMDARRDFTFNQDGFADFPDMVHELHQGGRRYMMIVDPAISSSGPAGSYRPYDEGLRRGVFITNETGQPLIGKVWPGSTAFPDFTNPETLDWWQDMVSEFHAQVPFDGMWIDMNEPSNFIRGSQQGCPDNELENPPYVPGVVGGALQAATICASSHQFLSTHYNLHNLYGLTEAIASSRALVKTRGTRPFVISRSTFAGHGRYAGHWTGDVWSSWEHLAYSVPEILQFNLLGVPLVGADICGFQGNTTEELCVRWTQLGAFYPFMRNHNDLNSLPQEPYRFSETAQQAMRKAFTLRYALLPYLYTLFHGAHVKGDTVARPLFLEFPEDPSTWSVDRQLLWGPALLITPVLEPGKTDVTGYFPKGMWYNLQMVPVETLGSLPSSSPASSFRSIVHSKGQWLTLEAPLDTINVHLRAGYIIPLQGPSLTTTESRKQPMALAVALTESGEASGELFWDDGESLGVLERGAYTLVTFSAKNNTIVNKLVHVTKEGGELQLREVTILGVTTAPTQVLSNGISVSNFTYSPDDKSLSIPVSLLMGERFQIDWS
Chain of Oligo-1,6-glucosidase IMA1 (Saccharomyces cerevisiae S288c) (P53051 whole entry): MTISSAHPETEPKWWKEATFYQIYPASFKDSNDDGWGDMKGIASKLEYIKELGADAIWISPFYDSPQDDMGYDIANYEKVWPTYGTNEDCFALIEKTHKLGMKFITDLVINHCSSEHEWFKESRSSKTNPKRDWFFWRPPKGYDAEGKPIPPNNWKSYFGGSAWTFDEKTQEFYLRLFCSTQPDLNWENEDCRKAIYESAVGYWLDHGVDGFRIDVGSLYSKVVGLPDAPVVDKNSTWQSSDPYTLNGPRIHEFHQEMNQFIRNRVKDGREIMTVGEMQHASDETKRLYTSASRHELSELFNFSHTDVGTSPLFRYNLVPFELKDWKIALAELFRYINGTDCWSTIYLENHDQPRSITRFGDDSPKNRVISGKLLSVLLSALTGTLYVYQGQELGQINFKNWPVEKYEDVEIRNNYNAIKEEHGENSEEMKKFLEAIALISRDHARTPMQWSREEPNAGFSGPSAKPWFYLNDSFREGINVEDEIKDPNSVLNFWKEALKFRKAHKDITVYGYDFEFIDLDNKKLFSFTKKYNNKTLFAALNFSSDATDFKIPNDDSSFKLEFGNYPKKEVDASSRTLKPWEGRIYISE
Chain of Beta-glucosidase A (P10482 whole entry): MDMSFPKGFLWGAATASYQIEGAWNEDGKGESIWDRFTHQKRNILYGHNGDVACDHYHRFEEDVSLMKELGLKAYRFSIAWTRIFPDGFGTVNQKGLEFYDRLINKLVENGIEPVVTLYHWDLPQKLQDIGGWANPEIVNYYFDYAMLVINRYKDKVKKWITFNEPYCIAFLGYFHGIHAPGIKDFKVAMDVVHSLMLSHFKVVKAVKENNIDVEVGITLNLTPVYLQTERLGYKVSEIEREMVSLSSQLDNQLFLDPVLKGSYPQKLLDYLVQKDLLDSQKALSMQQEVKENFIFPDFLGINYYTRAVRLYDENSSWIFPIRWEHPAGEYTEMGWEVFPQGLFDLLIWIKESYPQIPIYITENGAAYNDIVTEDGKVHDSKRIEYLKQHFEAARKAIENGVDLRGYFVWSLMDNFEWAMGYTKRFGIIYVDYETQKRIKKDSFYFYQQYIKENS
Chain of Alpha-glucosidase MAL12 (P53341 whole entry): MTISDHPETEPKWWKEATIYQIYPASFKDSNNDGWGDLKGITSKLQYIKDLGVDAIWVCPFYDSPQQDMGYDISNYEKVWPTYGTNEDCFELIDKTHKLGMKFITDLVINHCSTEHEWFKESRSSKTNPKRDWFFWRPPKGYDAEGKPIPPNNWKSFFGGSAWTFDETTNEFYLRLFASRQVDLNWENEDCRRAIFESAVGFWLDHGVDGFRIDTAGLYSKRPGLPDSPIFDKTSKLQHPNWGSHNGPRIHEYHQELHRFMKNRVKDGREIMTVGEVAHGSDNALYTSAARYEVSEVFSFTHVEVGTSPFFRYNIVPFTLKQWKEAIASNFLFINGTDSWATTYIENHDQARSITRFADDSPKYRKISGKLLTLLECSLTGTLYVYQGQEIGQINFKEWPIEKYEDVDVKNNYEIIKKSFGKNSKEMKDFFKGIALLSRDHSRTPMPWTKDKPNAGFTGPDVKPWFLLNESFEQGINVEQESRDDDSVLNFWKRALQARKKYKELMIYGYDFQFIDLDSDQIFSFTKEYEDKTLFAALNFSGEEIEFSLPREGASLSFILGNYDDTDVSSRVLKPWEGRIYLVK

In the case of `CC(O)[C@H]1N[C@H](CO)[C@@H](O)[C@@H]1O` (single isomer, unassigned), the pIC50 in [1] is 5.04; at Beta-mannosidase, 4.46; on Beta-galactosidase, 5.47; at Alpha-glucosidase MAL12, 4.07; at Beta-glucosidase A, 5.17. Further, the inhibition (in assay [2]; with Penicillium decumbens; in assay [3]) was under 50% each time.

`OCC(O)[C@H]1N[C@H](CO)[C@@H](O)[C@@H]1O` (single isomer, unassigned): the negative-log IC50 (pIC50) in [1] is 4.02; at Beta-mannosidase, 4.28; at Beta-galactosidase it was 5.36; on Alpha-glucosidase MAL12, 3.66; at Beta-glucosidase A it was 5.49. For the same molecule, the inhibition (in [2]; in the assay on Penicillium decumbens; in [3]) was under 50% throughout.

For `C[C@@H]1C[C@H](O)[C@@H]2[C@H](O)[C@H](O)[C@@H](CO)N21` (relative stereo) [HYACINTHACINE B5], the result (in assay [4]; in [2]; in the assay with Penicillium decumbens; in the assay on Oryza sativa; in assay [6]; in assay [7]) was inactive. In addition, the outcome in assay [8] was inactive. Also, the negative-log IC50 (pIC50) in assay [5] is 3.96.

Take `C[C@@H]1CC[C@@H]2[C@@H](O)[C@@H](O)[C@@H](CO)N12` (relative stereo) [HYACINTHACINE A5]: the result (in assay [4]; in [2]; in the assay on Penicillium decumbens; with Oryza sativa; in [6]; in [7]) was inactive. The outcome in [8] was inactive. Further, the negative logarithm of the IC50 (pIC50) in assay [5] is 3.96.

For `C[C@H]1CC[C@@H]2[C@H](O)[C@H](O)[C@H](CO)N21` (relative stereo), the outcome (in [9]; in [4]; in assay [2]; in the assay with Penicillium decumbens; in the assay with Oryza sativa; in [6]) was inactive. Moreover, the outcome in [7] and in assay [8] was inactive.

As to `OC[C@H]1NC[C@@H](O)[C@H](O)[C@@H]1O`, in [10], the pIC50 was 5.74. Also, the inhibition (in assay [9]; in [2]; with Oryza sativa; in assay [7]; in assay [11]; in assay [3]) was under 50% each time.

In the case of `C[C@@H]1CC[C@@H]2[C@H](O)[C@H](O)[C@@H](CO)N12` (relative stereo), the outcome (in [4]; in [2]; in the assay with Penicillium decumbens; in the assay with Oryza sativa; in [6]; in assay [7]) was inactive. In assay [8], the result was inactive.

In the case of `C[C@@H]1C[C@H](O)[C@@H]2[C@H](O)[C@@H](O)[C@@H](CO)N21` (relative stereo), the result (in [4]; in assay [2]; with Penicillium decumbens; in the assay on Oryza sativa; in [6]; in assay [7]) was inactive. The outcome in assay [8] was inactive.

Take `C[C@H]1CC[C@@H]2[C@H](O)[C@H](O)[C@@H](CO)N21` (relative stereo): the outcome (in [4]; in assay [2]; in the assay with Penicillium decumbens; with Oryza sativa; in assay [6]; in assay [7]) was inactive. For the same molecule, in [8], the outcome was inactive.

For the molecule `OC[C@H]1NC[C@H](O)[C@@H](O)[C@@H]1O` [DUVOGLUSTAT], the values for the negative logarithm of the IC50 (pIC50) in [1] and in assay [10] were 7.30 and 3.07, respectively. Also, the inhibition in assay [9], in assay [4] and in assay [2] was under 50% each time.

In general, pIC50 refers to the negative decadic logarithm of the IC50, by convention in mol/L. In general, inhibition refers to the change of the read-out against control, counted positive when it falls.
